What was measured:
Type in all cases: functional
[1] = Cell cycle arrest in human HCT116 cells assessed as G2/M phase accumulation at 1 uM after 48 hrs by Annexin V-FITC/propidium iodide staining based flow cytometry (reference value: 25.3%); conditions: HCT-116
HCT-116 [2] = assay: Induction of apoptosis in human HCT116 cells assessed as necrotic cells at 4 uM after 48 hrs by Annexin V-FITC/propidium iodide staining based flow cytometry (reference value: 0.8%)
HCT-116 [3] = assay: Induction of apoptosis in human HCT116 cells assessed as necrotic cells at 8 uM after 48 hrs by Annexin V-FITC/propidium iodide staining based flow cytometry (reference value: 0.8%)
HCT-116 [4] = assay: Induction of apoptosis in human HCT116 cells assessed as early apoptotic cells at 0.1 uM after 48 hrs by Annexin V-FITC/propidium iodide staining based flow cytometry (reference value: 3.8%)
Procedure, shortened: (§1)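 HCT116 seeded at 2×10^5 cells/well, cultured 6 h, then treated 48 h at 0.1, 0.5, 1, 4, 8 or 16 µM; DMSO (0.1%) served as vehicle. Cells washed twice in cold PBS, resuspended in binding buffer with FITC Annexin V and PI for 15 min at RT in the dark, diluted, and run on flow cytometry within 1 h.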

[5] = Cell cycle arrest in human HCT116 cells assessed as sub-G1 phase accumulation at 4 uM after 48 hrs by Annexin V-FITC/propidium iodide staining based flow cytometry (reference value: 4.36%); conditions: HCT-116
HCT-116 [6] = assay: Induction of apoptosis in human HCT116 cells assessed as early apoptotic cells at 16 uM after 48 hrs by Annexin V-FITC/propidium iodide staining based flow cytometry (reference value: 3.8%); procedure, shortened: as §1
[7] = Cytotoxicity against human Saos2 cells assessed as growth inhibition at 20 uM after 72 hrs by CCK-8 assay; conditions: SAOS-2, 72 h, read-out: GI
Procedure, shortened: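 Cells kept in RPMI 1640 with 10% heat-inactivated fetal calf serum and 1% streptomycin/penicillin at 37 °C, 5% CO2. After compound exposure, CCK-8 was added and cells were incubated 4 h at 37 °C, then absorbance was read at 450 nm. Viability is relative to untreated cells (100%). IC50 comes from nonlinear regression, mean of three separate determinations. Single-concentration screen at 20 µM.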

[8] = Cell cycle arrest in human HCT116 cells assessed as S phase accumulation at 1 uM after 48 hrs by Annexin V-FITC/propidium iodide staining based flow cytometry (reference value: 28.43%); conditions: HCT-116
HCT-116 [9] = assay: Induction of apoptosis in human HCT116 cells assessed as necrotic cells at 1 uM after 48 hrs by Annexin V-FITC/propidium iodide staining based flow cytometry (reference value: 0.8%)
HCT-116 [10] = assay: Induction of apoptosis in human HCT116 cells assessed as live cells at 0.1 uM after 48 hrs by Annexin V-FITC/propidium iodide staining based flow cytometry (reference value: 88.7%)

**Q.** Which Activity [1] does the source give for `CC(C)(C)OC(=O)/C=C1/C(=O)Nc2ccccc21` here?
**A.** 33.1%

**Q.** And the Activity (HCT-116 [2])?
**A.** 0.7%

**Q.** What about the Activity (HCT-116 [3]) of the same molecule?
**A.** 0.8%

**Q.** And the Activity (HCT-116 [4])?
**A.** 3.2%

**Q.** And the Activity [5]?
**A.** 35.7%

**Q.** What about the Activity (HCT-116 [6]) of the same molecule?
**A.** 2.7%

**Q.** What about the inhibition of growth at 20 µM [7] of the same molecule?
**A.** 83.3%

**Q.** What about the Activity [8] of the same molecule?
**A.** 34.3%

**Q.** What about the Activity (HCT-116 [9]) of the same molecule?
**A.** 1.3%

**Q.** And the Activity (HCT-116 [10])?
**A.** 90.8%

— ChEMBL document CHEMBL3877250, “Design, synthesis, and biological evaluation of (2E)-(2-oxo-1, 2-dihydro-3H-indol-3-ylidene)acetate derivatives as anti-proliferative agents through ROS-induced cell apoptosis” (Eur J Med Chem, 2016)
